Measured values published in publication PMC11092366 (RSC Advances, 2024).

How the values were obtained:
[1] = molecular target: L. donovani DNA topoisomerase I; conditions: L. donovani DNA topoisomerase I poison; cited from earlier work
[2] = system: L. infantum MHOM/TN/80/IPT1 promastigotes; experiment: L. infantum viability assay; assay type: cell-based, Leishmania infantum
Outline: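 Late log/stationary promastigotes, kept in EMTM at 26–28 °C, then RPMI-PY. Plated at 2.5 × 10^6 parasites per mL with 20 μM test compound, 72 h, 26 °C, in duplicate, miltefosine as positive control. Viability by CellTiter 96 aqueous assay gives % inhibition. SI is THP-1 CC50 divided by promastigote IC50. IC50 comes from 20–0.31 μM dilutions, fitted by nonlinear regression with unconstrained Hill slope.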

[3] = Cytotoxicity on PMA-differentiated THP-1 cells; assay type: cell-based; conditions: human, PMA-differentiated macrophage-like THP-1 cells
Outline: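 Human THP-1 cells grown in RPMI-1640 with 10% heat-inactivated FBS, 2 mM L-glutamine, penicillin and streptomycin at 37 °C, 5% CO2. Seeded at 5 × 10^6 cells per mL and differentiated 48 h with 20 ng mL−1 PMA. After adhesion, exposed to 1:2 dilutions (100 to 3.12 μM), in duplicate, with untreated and miltefosine controls. CellTiter 96 aqueous read-out; CC50 by nonlinear regression, mean and 95% CI.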

| Structure (SMILES) | IC50 [1] | SI (selectivity index = CC50/IC50) ([2]; CC50 THP-1 / IC50 L. infantum promastigotes) | IC50 ([2]; Leishmania infantum, 72 h, read-out: L. infantum IC50 (μM) (95% CI), L. infantum MHOM/TN/80/IPT1 promastigotes, 72 h, mean and 95% CI, duplicate experiments) | CC50 [3] |
| --- | --- | --- | --- | --- |
| c1ccc2c(Cc3c[nH]c4ccccc34)c[nH]c2c1 [DIM, 3,3′-Diindolylmethane] | 1.2 µM | – | – | – |
| CCCCCCCCCCCCCCCCOP(=O)([O-])OCC[N+](C)(C)C [MILT, Miltefosine] | – | 9.9 | 3.7 µM | 36.6 µM |
